The values below come from ChEMBL document CHEMBL1130391, “Novel agonists of 5HT2C receptors. Synthesis and biological evaluation of substituted 2-(indol-1-yl)-1-methylethylamines and 2-(indeno[1,2-b]pyrrol-1-yl)-1-methylethylamines. Improved therapeutics for obsessive compulsive disorder” (J Med Chem, 1997).

The target in experiment [1] is T1, 5-hydroxytryptamine receptor 2C (Rattus norvegicus) (UniProt P08909).
T1 sequence (whole entry): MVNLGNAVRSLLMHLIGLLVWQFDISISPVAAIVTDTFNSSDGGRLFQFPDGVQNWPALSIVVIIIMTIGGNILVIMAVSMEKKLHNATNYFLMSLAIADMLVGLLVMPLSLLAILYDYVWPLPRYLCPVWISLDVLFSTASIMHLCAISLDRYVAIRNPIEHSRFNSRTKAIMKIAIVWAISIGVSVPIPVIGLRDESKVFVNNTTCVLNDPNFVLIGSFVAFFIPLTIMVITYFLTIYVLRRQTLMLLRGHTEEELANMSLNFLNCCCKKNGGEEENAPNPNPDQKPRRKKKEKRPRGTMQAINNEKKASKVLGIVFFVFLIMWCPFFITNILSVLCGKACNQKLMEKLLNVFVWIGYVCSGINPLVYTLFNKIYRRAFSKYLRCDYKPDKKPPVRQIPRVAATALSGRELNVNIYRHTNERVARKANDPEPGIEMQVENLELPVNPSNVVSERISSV
Put plainly: Intrinsic 5-HT 2c receptor activity as induced IP3 turnover in vitro in rat choroid plexus. It counts as functional, tissue-based. The essentials:
(§1)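 Rat choroid plexus preloaded with [³H]myoinositol for 1 h at 37 °C in oxygenated Krebs. LiCl 10 mM and pargyline 10 µM added, then compound 10 min later. Six concentrations, top 0.1 mM, incubated 0.5 h at 37 °C. Stopped with HClO₄/EDTA, then IP₃ isolated. Three measures per point. Intrinsic activity is the maximum relative to 10 µM 5HT.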

For experiment [2], the target named is T1, 5-hydroxytryptamine receptor 2C (Rattus norvegicus). As to the kind of experiment: Induction of penile erection in rats after subcutaneous administration, indicative of 5-HT 2c receptor activation. In kind it is functional, organism-based. In short, it runs like this: (§2)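 Male erection counts in RORO rats, 8 per dose, over 45 min. Drug is given in 0.3% Tween-80 in saline, sc at 5 mL/kg or orally at 10 mL/kg. Vehicle controls are included, and doses are expressed as salt weight. ED₅₀ by probit analysis, or the approximate dose at which half the rats respond.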

The target is the same in experiment [3]. As to the kind of experiment: Induction of penile erection in rats following p.o. administration, indicative of 5-HT 2c receptor activation. It counts as functional, organism-based. In short, it runs like this: as §2
The target of experiment [4] is 5-hydroxytryptamine receptor 2A (Homo sapiens, UniProt P28223). Put plainly: Binding affinity against human 5-hydroxytryptamine 2A receptor using displacement of [3H]5-HT.
For experiment [5], the target named is T2, 5-hydroxytryptamine receptor 2C (Rattus norvegicus, UniProt P08909).
T2 sequence (P08909 whole entry): T1 sequence (whole entry)
Put plainly: Efficacy (pEC50) was evaluated for 5-HT2C receptor-mediated stimulation of IP3 formation in vitro in choroid plexus of the rat. In kind it is functional, tissue-based. The essentials: as §1

Experiment [6] deals with T3, 5-hydroxytryptamine receptor 2C (Homo sapiens, UniProt P28335).
T3 sequence (P28335 whole entry): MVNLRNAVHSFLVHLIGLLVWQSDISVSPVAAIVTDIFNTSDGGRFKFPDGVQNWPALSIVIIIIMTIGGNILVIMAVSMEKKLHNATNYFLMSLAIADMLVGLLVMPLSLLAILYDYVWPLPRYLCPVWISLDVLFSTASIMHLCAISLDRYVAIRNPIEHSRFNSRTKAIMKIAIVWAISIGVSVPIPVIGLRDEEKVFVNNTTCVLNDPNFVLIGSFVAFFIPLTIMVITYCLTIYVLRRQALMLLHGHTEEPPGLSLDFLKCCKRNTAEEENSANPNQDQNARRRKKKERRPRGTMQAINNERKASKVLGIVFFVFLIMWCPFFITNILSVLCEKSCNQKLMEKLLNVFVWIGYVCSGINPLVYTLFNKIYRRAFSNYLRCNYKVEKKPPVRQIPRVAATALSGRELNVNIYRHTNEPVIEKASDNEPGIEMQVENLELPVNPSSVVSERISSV
Put plainly: Binding affinity against human 5-hydroxytryptamine 2C receptor using displacement of [3H]DOB.

5-hydroxytryptamine receptor 2A, sequence (P28223 whole entry): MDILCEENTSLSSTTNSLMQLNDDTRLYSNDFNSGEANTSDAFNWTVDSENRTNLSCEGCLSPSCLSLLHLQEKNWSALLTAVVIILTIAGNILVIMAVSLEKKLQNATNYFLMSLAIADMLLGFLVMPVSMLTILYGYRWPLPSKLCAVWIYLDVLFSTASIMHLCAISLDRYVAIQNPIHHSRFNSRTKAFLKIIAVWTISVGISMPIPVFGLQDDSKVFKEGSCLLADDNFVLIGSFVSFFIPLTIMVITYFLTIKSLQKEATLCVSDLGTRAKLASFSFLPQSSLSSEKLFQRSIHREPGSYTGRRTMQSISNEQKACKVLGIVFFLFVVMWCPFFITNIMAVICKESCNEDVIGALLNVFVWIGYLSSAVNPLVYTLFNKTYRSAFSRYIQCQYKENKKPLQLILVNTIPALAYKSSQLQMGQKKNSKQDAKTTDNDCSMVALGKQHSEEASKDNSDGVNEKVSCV

Compound `CC(N)Cn1ccc2ccc(F)cc21` (stereo unspecified) showed an Efficacy in experiment [1] of 1. Also, the ED50 (as a rule, the dose that gives a 50% effect, or the effect in half of the subjects) is 0.3 mg/kg in experiment [2] and > 30 mg/kg in experiment [3]. Moreover, the figures for the Ki in experiment [4] and in experiment [6] were 251 nM and 3.98 nM, respectively. Moreover, a half-maximal response in experiment [5] (EC50) required 631 nM.
In the case of `CC(N)Cn1ccc2cc(Br)ccc21` (stereo unspecified), the Efficacy in experiment [1] came to 0.8. The ED50 in experiment [2] is 4 mg/kg; in experiment [3], > 30 mg/kg. In addition, the values for the Ki in experiment [4] and in experiment [6] were 158 nM and 3.98 nM, respectively. It took 2000 nM to reach a half-maximal effect in experiment [5] (EC50).
For the compound `CC(N)Cn1ccc2c1-c1cc(Br)ccc1C2` (stereo unspecified), the Efficacy in experiment [1] amounted to 1. Besides, the ED50 in experiment [2] is > 10 mg/kg. The inhibition constant (Ki) (commonly the dissociation constant of the complex between target and ligand, obtained from inhibition or displacement) in experiment [4] is 100 nM; in experiment [6] it was 3.98 nM. The EC50 (in general, the concentration that produces a half-maximal response) in experiment [5] was 2510 nM.
For the compound `C[C@@H](N)Cn1ccc2cc(F)c(Cl)cc21`, the Efficacy in experiment [1] came to 1. Further, the ED50 in experiment [2] is 2.1 mg/kg; in experiment [3] it was > 30 mg/kg. Besides, the figures for the Ki in experiment [4] and in experiment [6] were 79.4 nM and 10 nM, respectively. This compound also had an EC50 in experiment [5] of 3160 nM.
With `Cc1ccc2c(ccn2CC(C)N)c1` (stereo unspecified), in experiment [1], the Efficacy turned out to be 0.9. Further, the ED50 in experiment [2] is > 10 mg/kg. The Ki in experiment [4] was 794 nM; in experiment [6], 63.1 nM. In experiment [5], this compound showed an EC50 of 2510 nM.
For the compound `C[C@@H](N)Cn1ccc2cc(F)c(F)cc21`, in experiment [1], the Efficacy is 1. Moreover, the ED50 in experiment [2] stood at 2.7 mg/kg; in experiment [3] it was 30 mg/kg. In addition, the Ki is 100 nM in experiment [4] and 3.98 nM in experiment [6]. This compound also had an EC50 in experiment [5] of 126 nM.
For `CC(N)Cn1ccc2c1-c1cc(F)ccc1C2` (stereo unspecified), the Efficacy in experiment [1] came out at 1. Besides, the ED50 in experiment [2] was 1.5 mg/kg; in experiment [3] it was > 30 mg/kg. Also, the figures for the Ki in experiment [4] and in experiment [6] were 200 nM and 3.16 nM, respectively. Besides, the EC50 in experiment [5] was 631 nM.
For `COc1cccc2c1-c1c(ccn1CC(C)N)C2` (stereo unspecified), the Efficacy in experiment [1] turned out to be 0.7. Besides, in experiment [2], the ED50 is > 10 mg/kg. The results for the Ki in experiment [4] and in experiment [6] were 398 nM and 12.6 nM, respectively. In experiment [5], the half-maximal effective concentration (EC50) was 6310 nM.
Compound `COc1ccc2c(ccn2CC(C)N)c1` (stereo unspecified) yielded an Efficacy in experiment [1] of 0.3. The ED50 in experiment [2] is > 10 mg/kg. In experiment [5], this compound had an EC50 of 10000 nM. The compound further had a Ki in experiment [6] of 794 nM.
Compound `COc1ccc2c(c1)-c1c(ccn1C[C@@H](C)N)C2` returned an Efficacy in experiment [1] of 0.8. The ED50 in experiment [2] is 2 mg/kg; in experiment [3], > 30 mg/kg. Also, the Ki was 126 nM in experiment [4] and 3.98 nM in experiment [6]. This compound also gave an EC50 in experiment [5] of 7940 nM.
`CC(N)Cn1ccc2c1-c1cc(F)ccc1C2(C)C` (stereo unspecified) gave an Efficacy in experiment [1] of 1. Further, the ED50 is 2.7 mg/kg in experiment [2] and > 30 mg/kg in experiment [3]. The values for the Ki in experiment [4] and in experiment [6] were 31.6 nM and 5.01 nM, respectively. A half-maximal effect in experiment [5] (EC50) was put at 200 nM.
On to `Cc1ccc2c(c1)-c1c(ccn1CC(C)N)C2` (stereo unspecified), for which, in experiment [1], the Efficacy is 1. Moreover, in experiment [2], the ED50 was > 10 mg/kg. Besides, the Ki was 63.1 nM in experiment [4] and 7.94 nM in experiment [6]. The EC50 in experiment [5] is 501 nM.
With `CC(N)Cn1ccc2c1-c1cc(Cl)ccc1C2` (stereo unspecified), the Efficacy in experiment [1] turned out to be 0.8. Further, the 50% effective dose (ED50) is 2.7 mg/kg in experiment [2] and > 30 mg/kg in experiment [3]. Also, the Ki in experiment [4] is 200 nM; in experiment [6], 3.98 nM. In experiment [5], it took 2510 nM to reach a half-maximal effect (EC50).
`COc1ccc2c(c1)Cc1ccn(CC(C)N)c1-2` (stereo unspecified) registered an Efficacy in experiment [1] of 1. Moreover, the median effective dose (ED50) in experiment [2] is > 10 mg/kg. The inhibition constant Ki was 398 nM in experiment [4] and 12.6 nM in experiment [6]. In experiment [5], this compound had an EC50 of 2000 nM.
On to `CC(N)Cn1ccc2c(F)cccc21` (stereo unspecified), for which, in experiment [1], the Efficacy came out at 0.7. Besides, the ED50 in experiment [2] is > 10 mg/kg. Besides, the Ki in experiment [4] was 158 nM; in experiment [6] it was 7.94 nM. Moreover, the EC50 in experiment [5] is 1260 nM.
For the compound `COc1cccc2c1ccn2CC(C)N` (stereo unspecified), in experiment [1], the Efficacy was determined as 0.3. In addition, in experiment [2], the ED50 was > 10 mg/kg. In experiment [5], this compound showed a concentration giving a half-maximal response (EC50) of 12600 nM. Also, in experiment [6], the affinity, expressed as Ki, was 126 nM.
